Screening data (PubChem BioAssay)
M4 PAM = human M4 muscarinic receptor positive allosteric modulators, primary screen, CHO-K1 cells, Fluo-8 calcium fluorescence. Muscarinic acetylcholine receptor M4 (Homo sapiens), P08173. CHO-K1 hM4/Gqi5, ACh EC20; 0% = ACh EC20, 100% = maximal ACh. activation, % at 3 µM. hit rate 0.4% among 360,000. AID 624126, 2012;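 active means activation above its plate's cutoff, the mean activation of sample wells plus 3 SD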
M5 antag = human M5 muscarinic receptor antagonists, primary screen, CHO cells, Fluo-8 calcium fluorescence | Muscarinic acetylcholine receptor M5 (Homo sapiens), P08912 | CHO-hM5 cells, ACh EC80 | inhibition, % at 3 µM | hit rate 0.59% among 360,000 | AID 624040, 2012;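 active means inhibition above a per-plate cutoff, the mean of that plate's test compounds plus 3 SD, cut at about 27% in these data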;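 further: 0% = acetylcholine EC80 with DMSO and 100% = DMSO without agonist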
Target sequence (P08912 whole entry, looked up): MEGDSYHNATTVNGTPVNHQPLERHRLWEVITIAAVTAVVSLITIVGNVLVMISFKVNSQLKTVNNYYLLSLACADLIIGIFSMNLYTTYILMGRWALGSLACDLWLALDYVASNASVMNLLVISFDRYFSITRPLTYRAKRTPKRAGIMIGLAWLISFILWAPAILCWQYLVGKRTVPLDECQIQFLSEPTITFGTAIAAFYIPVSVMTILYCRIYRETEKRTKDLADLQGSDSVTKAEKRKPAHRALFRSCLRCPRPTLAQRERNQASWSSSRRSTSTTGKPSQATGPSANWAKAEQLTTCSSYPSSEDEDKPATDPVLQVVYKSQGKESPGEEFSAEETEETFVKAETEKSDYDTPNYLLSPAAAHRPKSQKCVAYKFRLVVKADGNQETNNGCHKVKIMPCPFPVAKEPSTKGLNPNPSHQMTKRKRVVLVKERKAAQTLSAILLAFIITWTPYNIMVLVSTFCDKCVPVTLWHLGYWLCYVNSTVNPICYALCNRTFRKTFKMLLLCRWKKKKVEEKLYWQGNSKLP
CHRM5 agonist = human M5 muscarinic receptor agonists, primary screen, CHO-K1 cells, Fluo-8 calcium fluorescence | Muscarinic acetylcholine receptor M5 (Homo sapiens), P08912 | CHO-K1 hM5 cells; 0% DMSO wells, 100% maximal acetylcholine response | activation, % at 3 µM | hit rate 0.19% among 360,000 | AID 624037, 2012;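 active means activation above the run's mean over test compounds plus 3 SD, cut at about 23% in these data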;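 further: signal is peak over basal fluorescence ratio across the kinetic read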
CHRM5 PAM = human M5 muscarinic receptor positive allosteric modulators, primary screen, CHO-K1 cells, Fluo-8 calcium fluorescence | activation, % at 3 µM | hit rate 0.3% among 360,000 | CHO-K1 hM5, ACh EC20 PAM; 0% = ACh EC20, 100% = ACh EC100 | Muscarinic acetylcholine receptor M5 (Homo sapiens), P08912;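 active means activation above the run cutoff, the mean activation of all test compounds plus 3 SD, cut at about 18% in these data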
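System – CHO-K1 hM5 cells · Compound – 3 µM, single dose · Incubation – compound preincubation 140 s before EC20 acetylcholine addition · Technique – Fluo-8 calcium fluorescence · Measure – Max/basal fluorescence ratio as % of EC20–EC100 ACh window · Benchmarks – low control EC20 acetylcholine (0%), high control EC100 acetylcholine (100%) · Replication – singlicate, one well per test compound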
CHRM4 agonist = human M4 muscarinic receptor agonists, primary screen, CHO-K1 cells, Fluo-8 calcium fluorescence. CHO-K1 hM4/Gqi5; vehicle 0%, full acetylcholine response 100%. activation, % at 3 µM. hit rate 0.14% among 360,000. AID 624127, 2012;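 active means activation above the run mean over all test wells plus 3 SD, cut at about 32% in these data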;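 further: peak over basal fluorescence ratio per well then scaled between controls; 0% = DMSO wells and 100% = acetylcholine at EC100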
M4 antag = human M4 muscarinic receptor antagonists, primary screen, CHO cells, Fluo-8 calcium fluorescence | Muscarinic acetylcholine receptor M4 (Homo sapiens), P08173 | CHO-hM4 cells, ACh EC80 | inhibition, % at 3 µM | hit rate 0.73% among 360,000 | AID 624125, 2012;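 active means inhibition above its plate's cutoff, the mean inhibition of sample wells plus 3 SD, cut at about 27% in these data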;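 further: 0% = acetylcholine EC80 with DMSO and 100% = DMSO without agonist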
* = called active by the depositor. A selection: hits, their analogues and other compounds. The true share with any hit is near 1.9%.

SMILES | M4 PAM | M5 antag | CHRM5 agonist | CHRM5 PAM | CHRM4 agonist | M4 antag
N#Cc1c(C(F)(F)F)cc(-c2ccco2)nc1SCc1ccncc1 | -7.2 | 25.9 | 0.4 | -5.4 | 16.0 | 24.9
COc1ccc(F)cc1CSc1nnnn1-c1ccc(O)cc1 | -6.7 | -1.2 | -1.1 | -5.1 | 5.6 | 15.2
CCNc1nc(NCC)n2c(SCC(=O)Nc3cccc(Cl)c3)nnc2n1 | 7.6 | -7.8 | 0.7 | 22.3* | 0.1 | -14.6
Cc1cc(C)c(OCC(=O)OC(C)C(=O)N2CCc3ccccc32)c(C)c1 (stereo not drawn) | 6.0 | -1.8 | -2.9 | -1.2 | 0.9 | -0.8
CCCCNc1c(-c2ccc(SC(C)CC)cc2)nc2ccccn12 (stereo not drawn) | -11.8 | 25.3 | -1.1 | -29.1 | 10.9 | 45.3*
Cc1ccc(-n2nc(C)cc2NC(=O)CC#N)cc1 | -2.8 | 3.6 | -0.9 | 2.8 | 0.3 | 1.5
CCN(CC)CCOC(=O)C(c1ccccc1)C1CCCCC1 (stereo not drawn) | -19.3 | 99.0* | -1.3 | -18.7 | 1.4 | 100.1*
O=C(NCc1ccco1)c1ccc(CS(=O)c2ccccc2Cl)o1 (stereo not drawn) | 5.2 | 6.8 | 0.2 | -7.0 | 2.7 | -20.9
O=C(O)Cn1c(C(F)(F)F)nc2ccccc21 | 19.5 | 0.4 | 2.7 | 2.1 | 1.1 | 32.1*
CC(C)NC(=O)N(C)C[C@H]1Oc2ccc(NS(=O)(=O)c3ccc(F)cc3)cc2C(=O)N([C@H](C)CO)C[C@@H]1C | 6.7 | 5.8 | -0.8 | 6.5 | 0.9 | -4.7
CCN(CC)CCNC(=O)c1ccc2c(=O)n(C3CCCC3)c(=S)[nH]c2c1 | -27.3 | 1.3 | -8.1 | -3.0 | 2.1 | 26.9*
c1csc(CCNc2ncnc3sc4c(c23)CCC4)c1 | -3.6 | 32.3* | 5.5 | -20.4 | 14.3 | 11.0
S=C(NCc1ccco1)Nc1cc(Cl)c(Cl)cc1Cl | -12.2 | 33.5* | -0.5 | -19.5 | 6.9 | -4.1
Cc1ccccc1C(=O)N=c1ccn(-c2nc3ccccc3nc2NS(=O)(=O)c2ccccc2)cc1 | 0.3 | 12.0 | -5.3 | -0.1 | 1.4 | -2.7
Cc1ccc(C(=O)NC(=S)Nc2ccccc2N2CCOCC2)cc1C | -0.3 | -1.4 | -3.4 | 3.4 | 0.2 | 2.8
CCCCCCCCCCn1ccc(=N)cc1 | -13.9 | 13.8 | -18.1 | -18.3 | 0.6 | 38.1*
COc1cc(C#Cc2c(-c3cncn3C)n(C)c3ccc(-c4ccc(CN5CCOCC5)cc4)cc23)cc(OC)c1 | -9.8 | 6.8 | -2.2 | -4.9 | 5.2 | 29.8*
O=C(CN1C(=O)COc2ccccc21)NCCN1CCC(Cc2ccccc2)CC1 | -30.0 | 10.2 | -4.8 | -15.6 | 15.1 | 28.2*
O=c1[nH]c(C2CCN(S(=O)(=O)c3cccc(Cl)c3)CC2)nc2c1nnn2Cc1ccccc1 | -18.3 | 5.7 | -2.7 | -1.0 | 0.1 | 96.1*
CC(Nc1ncnc2sccc12)c1ccccc1 (stereo not drawn) | -4.2 | 33.0* | 6.3 | -12.2 | 12.8 | 13.6
Cc1ccc(-c2nc3sc4c(c3c(=O)n2N)CC(C)(C)OC4)cc1 | 5.7 | -0.7 | 0.2 | 2.7 | 0.5 | -1.0
CCOc1ccc(N2CC(O)(c3cccs3)[N+]3=C2CCCC3)cc1 (stereo not drawn) | -18.2 | 35.8* | -16.5 | -33.3 | 1.3 | 25.7
CN(C)Cc1cc(C(F)(F)F)ccc1C(O)(c1ccccc1)c1ccccc1 | -11.4 | 75.4* | -10.4 | -37.6 | 2.8 | 57.3*
CCc1ccc(C(=O)C(C)OC(=O)c2nn(C)c(=O)c3ccccc23)cc1 (stereo not drawn) | -8.9 | 17.1 | 0.5 | -25.6 | 10.6 | 6.5
O=C(OCCCOC(=O)c1ccc(Br)o1)c1ccc(Br)o1 | -2.9 | 9.7 | -4.4 | -2.2 | -1.0 | 11.4
SMILES | M4 PAM | M5 antag | CHRM5 agonist | CHRM5 PAM | CHRM4 agonist | M4 antag
COc1ccc(C(=O)NC(=S)NNC(=O)c2ccccc2O)cc1 | 4.0 | 0.8 | -3.9 | 5.0 | 1.6 | -10.6
COc1cc([C@@H]2c3cc4c(cc3[C@H](O)[C@H]3COC(=O)[C@H]23)OCO4)cc(OC)c1OC | -16.4 | 4.5 | 0.8 | -13.8 | 1.6 | 55.4*
CCOC(=O)c1ccc(N=C2C(=S)N(c3ccc(C(=O)OCC)cc3)C(=N)N2/N=C/c2ccccc2)cc1 | -30.7 | 87.0* | -7.2 | -19.5 | 0.8 | 99.3*
COc1ccc(Cl)cc1Nc1cc(C)nc2ncnn12 | -2.1 | 1.5 | -0.7 | -3.9 | 0.9 | -4.6
CC(C)c1nc2n[nH]c(N)c2c2c1CCCC2 | 23.0* | -8.3 | 4.3 | 15.7 | 0.9 | -1.8
COc1ccc(NC(=O)COc2ccc(/C=N/O)cc2OC)cc1 | 8.5 | 2.5 | 2.2 | 2.1 | 9.3 | -12.2
COC1=CCC2([N+](=O)[O-])CN(CCO)CC1([N+](=O)[O-])C2 (stereo not drawn) | 16.6 | 9.4 | 10.3 | 19.0* | 2.7 | -2.3
CCN(CC)c1nc(C=Cc2ccc(N(C)C)cc2)c2nccnc2n1 | -9.7 | 50.5* | 31.2* | -12.6 | 29.2 | 40.9*
CCn1nnc(NC(=O)COc2ccc([N+](=O)[O-])cc2)n1 | 0.8 | 11.8 | 0.6 | 0.7 | 1.0 | -2.8
O=C(NCc1ccccc1)c1cc(C2COCCN2C(=O)c2ccc(Cl)cc2)on1 (stereo not drawn) | 5.1 | -3.2 | -0.4 | 3.5 | 2.4 | -13.8
O=S1(=O)CCS(=O)(=O)C1c1ccccc1 | -1.1 | -8.0 | 7.8 | 20.2* | 0.5 | 16.2
Cc1cc(C)c2nc(N3C(=O)C(O)=C(C(=O)c4ccco4)C3c3ccco3)sc2c1 (stereo not drawn) | -2.4 | 3.9 | -2.3 | 1.0 | -0.5 | 15.0
O=C(N/N=C/C=C/c1ccccc1)C1CC1c1ccccc1 (stereo not drawn) | 17.3* | -9.5 | -9.8 | -1.8 | 3.4 | 3.6
O=C(NC1CCCCC1)N1CCC(c2nc(-c3ccc(S(=O)(=O)N4CCCC4)cc3)no2)CC1 | 21.3 | -8.0 | 3.8 | -0.7 | 2.3 | 1.5
COc1ccc(NC(=O)CN(C)C(=O)c2cc(-c3ccncc3)nc3ccccc23)cc1 | -9.8 | 23.5 | 0.6 | -8.9 | 18.0 | 6.9
CC1Oc2ccccc2N(CC(=O)NCc2ccccc2)C1=O (stereo not drawn) | 23.4* | 8.6 | -0.2 | 2.4 | 3.8 | -11.2
COc1ccccc1C(=O)Oc1ccc(C(C)(C)C)cc1 | -2.5 | 16.6 | -10.3 | 26.0* | 0.0 | -19.3
CC(C)(C)c1ccc(OCC(O)CS(=O)(=O)c2ccccn2)cc1 (stereo not drawn) | 3.0 | -7.8 | 3.5 | -1.6 | 12.8 | -11.0
CCCCNC(=O)N1CCN(c2ccnc3cc(Cl)ccc23)CC1 | -8.7 | 19.0 | 4.7 | -17.4 | 19.9 | 8.1
